ChEMBL document CHEMBL4673245, “Discovery of AZD9833, a Potent and Orally Bioavailable Selective Estrogen Receptor Degrader and Antagonist” (J Med Chem, 2020)

How the values were obtained:
[1] = Chemical stability of compound assessed as drug degradation in deuterated buffer at pH 7.4 measured for 8 days; format: physicochemical; conditions: pH 7.4, 192 h, time 8 day
[2] = Stability of compound at 60 degC and 75% relative humidity assessed parent compound remaining measured 1 week using amorphous form of sample by chromatographic method; format: physicochemical; conditions: solid sample, time 1 weeks, read-out: Stabilty
[3] = Stability of compound at 60 degC and 75% relative humidity assessed parent compound remaining measured 1 week using crystalline form of sample by chromatographic method; format: physicochemical; conditions: solid sample, time 1 weeks, read-out: Stabilty
[4] = Oral bioavailability in rat at 1 mg/kg; format: ADME, organism-based; conditions: in vivo
Summary of the method: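 Rat PK: single IV dose 0.5 mg/kg and oral dose 1 mg/kg, formulated in 5% DMSO:95% hydroxypropyl-β-cyclodextrin (30% w/v), dosed at 1 mL/kg IV and 4 mL/kg PO.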

[5] = Half-life in mouse at 2 mg/kg, iv or 5 mg/kg, po; format: ADME, organism-based; conditions: in vivo
Cytochrome P450 2C9 = Cytochrome P450 2C9 (Homo sapiens, UniProt P11712); assay: Inhibition of CYP2C9 in human liver microsomes; format: ADME
Sequence of Cytochrome P450 2C9 (P11712 whole entry, canonical isoform): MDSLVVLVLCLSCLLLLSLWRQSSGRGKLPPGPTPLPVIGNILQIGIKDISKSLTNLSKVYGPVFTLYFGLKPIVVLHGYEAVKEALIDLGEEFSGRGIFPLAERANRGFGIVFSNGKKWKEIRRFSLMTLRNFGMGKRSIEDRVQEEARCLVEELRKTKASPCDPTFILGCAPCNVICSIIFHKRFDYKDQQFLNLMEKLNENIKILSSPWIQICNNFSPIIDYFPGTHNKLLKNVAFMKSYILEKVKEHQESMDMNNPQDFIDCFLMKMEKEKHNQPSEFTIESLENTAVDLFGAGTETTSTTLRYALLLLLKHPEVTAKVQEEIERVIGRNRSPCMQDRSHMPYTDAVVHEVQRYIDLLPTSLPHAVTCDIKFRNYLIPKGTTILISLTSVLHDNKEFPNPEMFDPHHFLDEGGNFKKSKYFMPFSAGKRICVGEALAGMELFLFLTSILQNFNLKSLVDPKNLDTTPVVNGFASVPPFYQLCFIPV
Summary of the method: (§1)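 High-throughput human liver microsome panel of five CYP isoforms; inhibition reported as IC50.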

[6] = Intrinsic clearance in mouse hepatocytes assessed per million cells; format: ADME, cell-based, Hepatocyte; conditions: read-out: CLH
Summary of the method: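 Compound added from DMSO stock to isolated hepatocytes diluted to 1x10⁶ cells/mL. Metabolic turnover rate is reported as intrinsic clearance in µl/min/10⁶ cells.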

[7] = Antitumor activity against human […] cells xenografted in CB17 SCID mouse assessed as tumor growth inhibition at 2 mg/kg, po administered daily via oral gavage for 21 days relative to control; format: functional; conditions: MCF7, po, time 21 day, read-out: TGI
[8] = Volume of distribution at steady state in rat at 0.5 mg/kg, iv or 1 mg/kg, po; format: ADME, organism-based; conditions: in vivo, read-out: Vdss
Summary of the method: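 Rat dosed IV at 0.5 mg/kg and PO at 1 mg/kg, both formulated in 5% DMSO:95% hydroxypropyl-β-cyclodextrin (30% w/v), at 1 mL/kg IV and 4 mL/kg PO. Vdss (L/kg) derived from the pharmacokinetic profile after dosing.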

[9] = Chemical stability of compound assessed as drug degradation in buffer at pH 7.4 stored at 22 to 60 degreeC measured after 5 days; format: physicochemical; conditions: pH 7.4, 120 h, time 5 day
[10] = Antitumor activity against human […] cells xenografted in CB17 SCID mouse assessed as tumor regression at 10 mg/kg, po administered daily via oral gavage for 21 days relative to control; format: functional, MCF7; conditions: time 21 day
[11] = Chemical stability of compound assessed as drug degradation in buffer at pH 10 stored at 22 to 60 degreeC measured after 5 days; format: physicochemical; conditions: pH 10, 120 h, time 5 day
Cytochrome P450 2D6 = Cytochrome P450 2D6 (Homo sapiens, UniProt P10635); assay: Inhibition of CYP2D6 in human liver microsomes; format: ADME; summary of the method: as §1
Sequence of Cytochrome P450 2D6 (P10635 whole entry): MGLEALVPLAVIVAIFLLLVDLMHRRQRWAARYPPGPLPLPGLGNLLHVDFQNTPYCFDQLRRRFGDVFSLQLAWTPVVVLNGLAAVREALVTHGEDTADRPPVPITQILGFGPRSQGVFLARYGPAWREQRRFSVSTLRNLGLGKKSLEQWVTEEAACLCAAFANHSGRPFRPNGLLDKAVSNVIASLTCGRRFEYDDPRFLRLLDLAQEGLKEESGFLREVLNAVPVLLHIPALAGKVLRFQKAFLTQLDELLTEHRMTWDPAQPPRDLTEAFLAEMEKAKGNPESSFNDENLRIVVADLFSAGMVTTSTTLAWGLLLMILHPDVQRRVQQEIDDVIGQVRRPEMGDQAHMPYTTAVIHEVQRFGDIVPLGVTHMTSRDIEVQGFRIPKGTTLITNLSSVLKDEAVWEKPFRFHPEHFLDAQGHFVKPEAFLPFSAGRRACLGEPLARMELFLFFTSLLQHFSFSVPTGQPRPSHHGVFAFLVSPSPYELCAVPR

[12] = Solubility of compound in stimulated gastric fluid using crystalline form of sample; format: physicochemical; conditions: simulated gastric fluid
Cytochrome P450 1A2 = target: T1, Cytochrome P450 1A2 (Homo sapiens, UniProt P05177); assay: Inhibition of CYP1A2 in human liver microsomes; format: ADME; summary of the method: as §1
T1 sequence (P05177 whole entry): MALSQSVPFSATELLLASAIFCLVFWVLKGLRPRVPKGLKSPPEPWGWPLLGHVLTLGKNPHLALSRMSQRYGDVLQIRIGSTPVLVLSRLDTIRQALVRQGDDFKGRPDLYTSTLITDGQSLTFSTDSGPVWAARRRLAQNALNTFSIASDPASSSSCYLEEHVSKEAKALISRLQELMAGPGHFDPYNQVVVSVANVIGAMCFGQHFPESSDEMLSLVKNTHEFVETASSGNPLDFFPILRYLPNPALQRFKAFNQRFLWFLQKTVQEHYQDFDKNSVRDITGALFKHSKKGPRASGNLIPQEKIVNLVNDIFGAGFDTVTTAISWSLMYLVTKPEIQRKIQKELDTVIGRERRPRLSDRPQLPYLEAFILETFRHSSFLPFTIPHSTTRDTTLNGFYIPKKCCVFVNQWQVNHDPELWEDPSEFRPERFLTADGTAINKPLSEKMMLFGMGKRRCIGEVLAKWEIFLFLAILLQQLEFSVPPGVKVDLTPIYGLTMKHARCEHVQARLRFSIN

[13] = Chemical stability of compound assessed as drug degradation in deuterated buffer at pH 4 measured for 8 days; format: physicochemical; conditions: pH 4, 192 h, time 8 day

Stabilty [1]: Stable | remaining at 168 h [2]: 82.4% | remaining at 168 h [3]: 99.5% | bioavailability [4]: 19% | half-life [5]: 306 min | IC50 (Cytochrome P450 2C9): > 30 µM | hepatocyte CLint [6]: 18 µL/min/1e6 cells | Vd [8]: 13 L/kg | Stabilty [9]: Unstable | Stabilty [11]: Unstable | IC50 (Cytochrome P450 2D6): 4.3 µM | solubility thermodynamic [12]: > 10000 µg/mL | IC50 (Cytochrome P450 1A2): > 30 µM | Stabilty [13]: Stable
Compound: C[C@@H]1Cc2c(ccc3[nH]ncc23)[C@@H](c2ccc(NC3CN(CCCF)C3)cn2)N1CC(F)(F)F [CAMIZESTRANT]
inhibition in vivo at 2 mg/kg [7]: 73% | Activity [10]: 15%
